Laboratory results reported in ChEMBL document CHEMBL3286272, “Synthesis, biological, and biophysical studies of DAG-indololactones designed as selective activators of RasGRP” (Bioorg Med Chem, 2014).
Activity calls are given as the source filed them.

How the values were obtained:
Type in all cases: cell-based
[1] = target: T1, Ras guanyl-releasing protein 3 (Homo sapiens) (UniProt Q8IV61); experiment: Activation of RasGRP3 (unknown origin) overexpressed in HEK293 cells assessed as ERK1/2 phosphorylation at 0.1 to 30 uM after 30 mins by Western blot analysis
T1 sequence (whole entry): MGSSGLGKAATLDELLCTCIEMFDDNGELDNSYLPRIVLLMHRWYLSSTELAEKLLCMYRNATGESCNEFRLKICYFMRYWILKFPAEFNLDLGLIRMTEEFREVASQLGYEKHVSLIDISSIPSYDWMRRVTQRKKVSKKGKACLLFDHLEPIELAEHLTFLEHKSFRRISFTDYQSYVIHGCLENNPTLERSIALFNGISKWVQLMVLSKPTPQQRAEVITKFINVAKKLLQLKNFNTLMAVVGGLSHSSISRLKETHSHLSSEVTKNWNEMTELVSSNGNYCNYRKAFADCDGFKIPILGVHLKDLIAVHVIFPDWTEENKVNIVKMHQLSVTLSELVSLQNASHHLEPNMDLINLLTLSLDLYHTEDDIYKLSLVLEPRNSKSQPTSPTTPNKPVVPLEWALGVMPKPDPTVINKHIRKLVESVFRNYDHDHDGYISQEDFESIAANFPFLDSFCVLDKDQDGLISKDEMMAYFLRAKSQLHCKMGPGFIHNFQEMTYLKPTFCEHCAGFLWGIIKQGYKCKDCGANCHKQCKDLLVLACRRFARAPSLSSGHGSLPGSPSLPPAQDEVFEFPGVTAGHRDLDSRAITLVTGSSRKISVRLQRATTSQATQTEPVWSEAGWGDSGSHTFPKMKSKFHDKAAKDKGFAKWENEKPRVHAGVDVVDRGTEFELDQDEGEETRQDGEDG

[2] = target: Protein kinase C delta type (Homo sapiens) (UniProt Q05655); experiment: Activation of PKC-delta in HEK293 cells overexpressing RasGRP3 assessed as protein phosphorylation at S299 at 0.1 to 30 uM after 30 mins by Western blot analysis
[3] = target: T1, Ras guanyl-releasing protein 3 (Homo sapiens); experiment: Activation of RasGRP3 (unknown origin) overexpressed in HEK293 cells assessed as protein phosphorylation at T133 at 0.1 to 30 uM after 30 mins by Western blot analysis
[4] = target: Protein kinase C delta type (Homo sapiens) (UniProt Q05655); experiment: Binding affinity to recombinant human GFP-tagged PKC-delta expressed in human LNCAP cells assessed as induction of protein translocation from plasma membrane to internal membrane at 1000 nM after 2 to 10 mins by confocal microscopic analysis
Method in brief: (§1)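 Human GFP-PKCδ or GFP-RasGRP3 is expressed transiently in LNCaP cells, which were plated at 80,000 cells/ml, transfected after 48 h and imaged live 24 h after transfection. Cells are treated with ligand ([…]) or PMA (1000 nM). Confocal images (488 nm excitation, 500–530 nm emission) are taken every 30 s for 30 min. Representative images, n = 3–6.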

[5] = target: Protein kinase C delta type (Homo sapiens) (UniProt Q05655); experiment: Activation of PKC-delta in HEK293 cells assessed as protein phosphorylation at S299 at 0.1 to 30 uM after 30 mins by Western blot analysis
[6] = target: T1, Ras guanyl-releasing protein 3 (Homo sapiens); experiment: Binding affinity to recombinant human GFP-tagged RasGRP3 expressed in human LNCAP cells assessed as induction of protein translocation from plasma membrane to internal membrane at 1000 nM after 2 to 10 mins by confocal microscopic analysis; method in brief: as §1

Measured: Activity

Protein kinase C delta type (Homo sapiens), sequence (Q05655 whole entry, looked up): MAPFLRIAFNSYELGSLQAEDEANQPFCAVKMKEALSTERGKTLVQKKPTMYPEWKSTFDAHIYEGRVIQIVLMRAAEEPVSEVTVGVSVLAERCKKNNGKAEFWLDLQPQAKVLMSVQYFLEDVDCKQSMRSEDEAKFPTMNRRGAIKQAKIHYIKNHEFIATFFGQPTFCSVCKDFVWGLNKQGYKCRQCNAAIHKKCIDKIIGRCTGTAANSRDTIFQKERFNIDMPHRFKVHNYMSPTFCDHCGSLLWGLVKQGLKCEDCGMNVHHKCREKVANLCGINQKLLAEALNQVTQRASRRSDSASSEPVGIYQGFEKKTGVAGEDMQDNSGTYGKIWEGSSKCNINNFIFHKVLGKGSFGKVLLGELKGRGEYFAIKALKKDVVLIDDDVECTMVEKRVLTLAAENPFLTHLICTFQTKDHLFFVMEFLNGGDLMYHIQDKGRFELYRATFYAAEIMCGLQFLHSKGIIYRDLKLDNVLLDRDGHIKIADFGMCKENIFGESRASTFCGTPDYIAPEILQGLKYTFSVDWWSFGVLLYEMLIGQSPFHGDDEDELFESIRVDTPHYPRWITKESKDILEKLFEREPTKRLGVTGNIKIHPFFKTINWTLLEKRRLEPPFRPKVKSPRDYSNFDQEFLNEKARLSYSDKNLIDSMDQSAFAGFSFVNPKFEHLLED

CCCCCCCCCCCCCC(=O)O[C@@H]1[C@@H](C)[C@@]2(O)[C@@H](C=C(CO)C[C@]3(O)C(=O)C(C)=C[C@@H]23)[C@@H]2C(C)(C)[C@]12OC(C)=O
active: all assays above

CCCC(=O)O[C@@H]1[C@@H](C)[C@@]2(O)[C@@H](C=C(CO)C[C@]3(O)C(=O)C(C)=C[C@@H]23)[C@@H]2C(C)(C)[C@]12OC(=O)CCC
active: [4] | [6]
